Screens from PubChem BioAssay.
Hits are enriched below; roughly 3.5% of the tested compounds scored in any of these assays.
RGS4 act: RGS4 potentiation or activation; HEK293 M3R/inducible RGS4, carbachol calcium flux Fluo4; stronger effect = lower value; B-score at 10 µM; actives 0.92% (n = 310,000); AID 463111;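 active = B-score of the integrated calcium signal more than 4 SD below the library mean, with starting fluorescence not abnormally high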;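 note: negative B-score means reduced calcium response which marks RGS4 activation or potentiation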
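System: HEK293 FlpIn-TREx cells, stable M3R, doxycycline-inducible RGS4. Timing: overnight RGS4 induction, 30 min dye load 37 °C, 20 min compound RT. Also added: carbachol, ECmax concentration. Measured by: Fluo4 fluorescence kinetic imaging of calcium. Evaluation: integrated calcium ratio converted to B score.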
MrgX1 antagonist: antagonists of human MrgX1 receptor | Q96LB2 | MRGX1-HEK293 calcium flux, Fluo-4, BAM8-22 antagonism; stronger effect = lower value | B-score at 10 µM | actives 1.3% (n = 310,000);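 active = calcium-response B-score plate-corrected more than 3 library SD below zero, starting fluorescence within 5 deviations, no agonist response on first addition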;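 note: peak minus trough fluorescence over baseline after final BAM8-22 challenge near maximal dose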
Target sequence (Q96LB2 whole entry, looked up): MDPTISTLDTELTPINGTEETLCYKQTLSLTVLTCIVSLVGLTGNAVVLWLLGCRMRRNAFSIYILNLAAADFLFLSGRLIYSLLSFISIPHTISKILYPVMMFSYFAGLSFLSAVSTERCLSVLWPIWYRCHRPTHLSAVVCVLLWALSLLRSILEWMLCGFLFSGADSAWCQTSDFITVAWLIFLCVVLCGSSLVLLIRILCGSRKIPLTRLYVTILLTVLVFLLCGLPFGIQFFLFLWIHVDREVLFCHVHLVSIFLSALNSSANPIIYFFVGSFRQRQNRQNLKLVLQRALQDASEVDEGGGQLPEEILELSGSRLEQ
RGS4 inh: inhibitors of human RGS4; P49798; HEK293 M3R/RGS4 inducible, Fluo-4 calcium flux; stronger effect = higher value; triggered by carbachol at its EC20; B-score at 10 µM; actives 0.45% (n = 310,000);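 active = B-score, a plate-corrected calcium signal, over three deviations above library mean, with baseline fluorescence within five deviations of library mean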;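 note: RGS4 expression induced by doxycycline in cells with stable M3 receptor; B-score is computed from the integrated fluorescence ratio over baseline after carbachol; higher B-score means a larger calcium signal and so more RGS4 inhibition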
Target sequence (P49798 whole entry, looked up): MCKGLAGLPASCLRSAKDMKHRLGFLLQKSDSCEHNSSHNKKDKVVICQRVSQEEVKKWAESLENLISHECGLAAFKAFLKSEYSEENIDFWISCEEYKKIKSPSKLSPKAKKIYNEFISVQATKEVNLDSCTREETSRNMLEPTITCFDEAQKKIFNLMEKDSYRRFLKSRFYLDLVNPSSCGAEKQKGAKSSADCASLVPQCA
MrgX1 PAM: allosterically activates human MrgX1 receptor signaling. Q96LB2. MrgX1-HEK293, Fluo-4 calcium flux, FDSS; stronger effect = higher value. B-score at 10 µM. actives 0.63% (n = 310,000). AID 588675;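 active = plate-corrected calcium response at least 3 library SD above typical, normal starting fluorescence, not activating the receptor alone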;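 note: compound read alongside a low EC10 to EC30 dose of BAM8-22 agonist; peak minus trough fluorescence over baseline measured at the second addition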
MrgX1 ag: human MrgX1 receptor agonism, primary screen; Q96LB2; actives 0.44% (n = 310,000); B-score at 10 µM; MrgX1-HEK293 cells, Fluo-4 calcium fluorescence, agonist mode; stronger effect = higher value;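 active = calcium response B-score plate-corrected fluorescence ratio at least 3 library SD, with starting fluorescence B-score inside 5 SD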
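Assay system: stable human MrgX1 HEK293 cell line. Quantity: 15,000 cells per well. Schedule: cells plated overnight, dye loaded 0.5 h 37 °C, 0.5 h room temperature. Detection: Fluo-4 NW calcium-flux fluorescence, kinetic read. Read-out basis: peak-minus-minimum fluorescence over baseline, converted to B scores. Control set: positive and negative control wells on each plate.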
Hits are given with their value; - = inactive; . = no result shown; ! = not confirmed by another sample.

SMILES | RGS4 act | MrgX1 antagonist | RGS4 inh | MrgX1 PAM | MrgX1 ag
CCN(CC)c1ccc(N=Cc2c(O)n(Cc3ccccc3)c(=O)[nH]c2=O)cc1 | -7.27! | - | - | - | -
Cn1c(O)c(Cc2ccc(OCc3ccccc3)cc2)c(=O)n(C)c1=O | - | - | - | - | -
CCCCCCOc1ccc(CN2CCN(CC)CC2)cc1 | -7.14 | - | - | - | -
Cn1cccc1/C=C1/C(=O)NC(=O)N(Cc2ccccc2)C1=O | - | - | - | - | -
N#CC(C#N)=Cc1ccc(N2CCOCC2)cc1 | - | - | - | - | -
O=C1OC(c2ccc([N+](=O)[O-])cc2)=N/C1=C/N1CC2CC(C1)c1cccc(=O)n1C2 (stereo not drawn) | - | - | - | - | 57.3
Cn1c(O)c(C=NC2CCN(Cc3ccccc3)CC2)c(=O)[nH]c1=O | - | - | - | - | -
Nc1c(C(=O)NCc2ccco2)c2nc3ccccc3nc2n1Cc1ccccc1 | - | - | - | - | -
Cc1cc(/C=C2\C(=O)NC(=S)N(C)C2=O)c(C)n1C1CCCCC1 | - | - | - | - | -
O=[N+]([O-])c1ccc(N2CCCC2)c2ccncc12 | - | -5.13 | - | - | -
CCCCn1c(O)c(/C=N/NC(=O)c2ccncc2)c(=O)[nH]c1=O | - | - | - | - | -
CN1CCC(OC(=O)C2c3ccccc3Oc3ccccc32)CC1 | - | - | - | - | -
Cc1c(C(c2ccc(Cl)cc2Cl)c2c(O)c3ccccc3oc2=O)c(=O)n(-c2ccccc2)n1C (stereo not drawn) | - | - | - | 13.6 | -
Cc1cccc(NP(=O)(Oc2ccccc2F)Oc2ccccc2F)c1 | -7.78 | - | - | - | -
CN1C(=O)C(=Cc2ccc(OCC(=O)Nc3ccccc3)cc2)C(=O)N(C)C1=O | - | - | - | - | -
CC(C)(C)C(=O)Cn1c(NCCCl)nc2ccccc21 | - | - | - | - | -
Cc1cccc(N=Cc2c(O)n(C)c(=O)n(C)c2=O)c1 | - | - | - | - | -
O=C(O)c1ccc(NC(=O)N2C[C@H]3C[C@@H](C2)c2cccc(=O)n2C3)cc1 | -10.1 | - | - | - | -
CC(=NCc1ccc2c(c1)OCO2)c1c(O)n(-c2ccccc2)c(=O)[nH]c1=O | - | - | - | - | -
O=C1NC(=O)N(c2ccccc2)C(=O)/C1=C/c1coc2ccc(O)cc2c1=O | - | - | - | - | 26.6
CC(C)OCCCNC(=O)c1c(N)n(CC2CCCO2)c2nc3ccccc3nc12 (stereo not drawn) | -7.21 | - | - | - | -
O=C(N/N=C/c1c(O)n(CCc2ccc(F)cc2)c(=O)[nH]c1=O)c1ccccc1 | - | - | - | - | -
O=C(c1ccc(Cl)cc1)C1CCCN(Cc2cccc3cccnc23)C1 (stereo not drawn) | -7.07 | - | - | - | -
S=P(Nn1cnnc1)(c1ccccc1)c1ccccc1 | - | - | - | - | -
CCN1CCN(Cc2ccc(OC(F)(F)F)cc2)CC1 | - | - | - | - | -
SMILES | RGS4 act | MrgX1 antagonist | RGS4 inh | MrgX1 PAM | MrgX1 ag
O=C([O-])c1ccc(-[n+]2c(-c3ccccc3)cc(-c3ccccc3)cc2-c2ccccc2)cc1 | - | - | - | - | -
COc1ccc(Cn2c(O)c(C=NCCN3CCOCC3)c(=O)[nH]c2=O)cc1 | - | - | - | - | -
CC[N+](CC)(CC)CCCOC(=O)C(O)(c1ccccc1)C1CCCCC1 (stereo not drawn) | -8.21 | - | - | - | -
O=[N+]([O-])c1ccccc1-c1cc(-c2ccccc2)cc(-c2ccccc2)[n+]1Cc1ccccc1Cl | -10.2 | -7.01 | - | - | -
O=c1c2ccccc2nc(-c2cccs2)n1-c1ccccc1 | - | - | - | - | -
C[C@@H](N)Cc1cnc[nH]1 | - | - | - | - | -
COc1ccc(C(=O)C2CCCN(C3CSCCSC3)C2)cc1OC (stereo not drawn) | -7.48 | - | - | - | -
O=[N+]([O-])c1ccc(-[n+]2c(-c3ccccc3)cc(-c3ccccc3)cc2-c2ccccc2)cc1 | - | - | - | 8.42 | -
CCCC[n+]1cc(/N=C(\[O-])OC)on1 | - | - | - | - | -
O=C(C[N+]12CCC(CC1)C(C(O)(c1ccccc1)c1ccccc1)C2)c1ccc(Br)cc1 (stereo not drawn) | -10.3 | - | - | - | -
O=C(Nc1ccccc1)OC1CN=C(N[N+](=O)[O-])NC1 (stereo not drawn) | - | -5.69 | - | - | -
C[N+](C)(N)CCOC(=O)C(O)(c1ccccc1)C1CCCCC1 (stereo not drawn) | -8.22 | - | - | - | -
O=c1[nH]c(=O)n(CCC2=CCCCC2)c(O)c1/C=N/Nc1ccccc1 | - | - | - | - | -
C=C1C2C[C@H](O)C(C)(C)[C@@]2(O)[C@H](O)C[C@]23C[C@@](C)(O)[C@H](CC[C@H]12)[C@H]3OC(C)=O (stereo partly drawn) | - | - | - | - | -
O=P(Nc1cccc(F)c1)(Oc1ccccc1F)Oc1ccccc1F | -8.24 | - | - | - | -
C=C(COC(C)=O)CC1CC(O)[C@]2(C)OC3CC4OC5C[C@]6(C)O[C@]7(C)CCC8OC9C[C@]%10(C)OC%11C(C)=CC(=O)OC%11CC%10OC9C[C@@H](C)C8OC7CC6O[C@]5(C)C/C=C\C4OC3CC2O1 (stereo partly drawn) | - | . | 18.4 | . | .
Cc1c(C(c2ccc(Br)cc2)c2c(O)c3ccccc3oc2=O)c(=O)n(-c2ccccc2)n1C (stereo not drawn) | - | - | - | - | -
C=C(C=O)CC1CC(O)[C@]2(C)OC3CC4OC5C[C@]6(C)O[C@]7(C)CCC8OC9C[C@]%10(C)OC%11C(C)=CC(=O)OC%11CC%10OC9C[C@@H](C)C8OC7CC6O[C@]5(C)CC5OC5C4OC3CC2O1 (stereo partly drawn) | - | -5.41 | - | - | -
O=C1NC(=S)N(c2ccccc2)C(=O)C1C(c1ccncc1)C1C(=O)NC(=S)N(c2ccccc2)C1=O (stereo not drawn) | - | -7.61 | - | - | -
CN1C(=O)C(=Cc2ccccc2OCc2ccccc2Cl)C(=O)N(C)C1=O | - | - | - | - | -
Cc1ccccc1N1C(=O)NC(=O)/C(=C\c2ccc3c(c2)CCCN3Cc2ccccc2)C1=O | - | - | - | - | 32.2
Cc1ccc(NC(=O)CSc2nnc([C@@H](N)Cc3c[nH]c4ccccc34)o2)c(C)c1 | - | - | - | - | -
Oc1cc(Cl)ccc1Oc1ccc(Cl)cc1Cl | -7.06 | - | - | - | -
O=[N+]([O-])c1ccc(NC2CCCC2)c2ccncc12 | - | - | - | - | -
O=C(O)c1cc[c]([Hg][Cl])cc1 | . | - | . | 13.4 | -
O=C1NC(=O)N(c2ccccc2)C(=O)/C1=C\c1ccc([N+](=O)[O-])s1 | - | - | - | - | -
COc1ccc(CNC(=O)CCC(=O)N2C[C@H]3C[C@H](C2)c2cccc(=O)n2C3)cc1OC | - | - | - | - | -
N#CC(C#N)=Cc1cccnc1 | - | -4.59 | - | - | -
CCOC(=O)c1c(C)n(Cc2ccccc2)c2ccc(OCC(O)CNC(C)(C)C)cc12 (stereo not drawn) | - | -4.74 | - | - | -
Cc1nn(Cc2ccccc2)c(C)c1C(=O)NC1CCCc2ccccc21 (stereo not drawn) | - | - | - | - | -
